Measured values from ChEMBL document CHEMBL3112482, “Nonclassical antifolates, part 5. Benzodiazepine analogs as a new class of DHFR inhibitors: synthesis, antitumor testing and molecular modeling study” (Eur J Med Chem, 2014).

Key:
NCI-H23 = experiment: Growth inhibition of human NCI-H23 cells at 10 uM after 48 hrs; type: functional; settings: NCI-H23, 48 h, read-out: GI
Summary of the method: (§1)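 Single-dose primary screen in the NCI 60 human tumour cell line panel, run at the NCI facility. The panel covers nine subpanels: leukaemia, non-small cell lung, colon, CNS, melanoma, ovarian, renal, prostate and breast. Read-out was percent growth of treated cells, shown as a mean graph and reported as percent growth inhibition.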

[1] = Cytotoxicity against human breast cancer cells at 10 uM after 48 hrs; type: functional; settings: Cancer cell lines; summary of the method: as §1
MDA-MB-231 = experiment: Growth inhibition of human MDA-MB-231 cells at 10 uM after 48 hrs; type: functional; settings: MDA-MB-231, 48 h, read-out: GI; summary of the method: as §1
SR = experiment: Growth inhibition of human SR cells at 10 uM after 48 hrs; type: functional; settings: read-out: GI
Summary of the method: (§2)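 NCI 60-cell-line disease-oriented human tumor panel, single-dose primary screen at 10 µM. Data given as mean-graph percent growth of treated cells, reported as percent growth inhibition (GI %).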

K562 = experiment: Growth inhibition of human K562 cells at 10 uM after 48 hrs; type: functional; settings: K562, 48 h, read-out: GI; summary of the method: as §1
Dihydrofolate reductase = biological target: T1, Dihydrofolate reductase (Bos taurus, UniProt P00376); experiment: Inhibition of bovine liver DHFR measured for every 1 min of 10 mins
T1 sequence (P00376 whole entry): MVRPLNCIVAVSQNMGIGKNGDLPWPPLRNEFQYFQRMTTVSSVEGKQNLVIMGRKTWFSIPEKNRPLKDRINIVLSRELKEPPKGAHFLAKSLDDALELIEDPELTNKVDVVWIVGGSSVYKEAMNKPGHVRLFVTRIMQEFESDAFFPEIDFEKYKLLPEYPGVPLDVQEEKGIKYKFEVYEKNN

T47D = experiment: Growth inhibition of human T47D cells at 10 uM after 48 hrs; type: functional; settings: read-out: GI; summary of the method: as §2
SK-OV-3 = experiment: Growth inhibition of human SKOV3 cells at 10 uM after 48 hrs; type: functional; settings: SK-OV-3, 48 h, read-out: GI; summary of the method: as §2
[2] = Growth inhibition of human NCI-ADR-RES cells at 10 uM after 48 hrs; type: functional; settings: read-out: GI; summary of the method: as §1
[3] = Growth inhibition of human Hs 578T cells at 10 uM after 48 hrs; type: functional; settings: read-out: GI; summary of the method: as §1
SF-268 = experiment: Growth inhibition of human SF268 cells at 10 uM after 48 hrs; type: functional; settings: SF-268, 48 h, read-out: GI; summary of the method: as §2
MCF7 = experiment: Growth inhibition of human MCF7 cells at 10 uM after 48 hrs; type: functional; settings: MCF7, 48 h, read-out: GI; summary of the method: as §1
TK-10 = experiment: Growth inhibition of human TK10 cells at 10 uM after 48 hrs; type: functional; settings: TK-10, 48 h, read-out: GI; summary of the method: as §2
[4] = Growth inhibition of human EKVX cells at 10 uM after 48 hrs; type: functional; settings: read-out: GI; summary of the method: as §1
SK-MEL-28 = experiment: Growth inhibition of human SK-MEL-28 cells at 10 uM after 48 hrs; type: functional; settings: SK-MEL-28, 48 h, read-out: GI; summary of the method: as §2
[5] = Growth inhibition of human SF539 cells at 10 uM after 48 hrs; type: functional; settings: SF-539, 48 h, read-out: GI; summary of the method: as §2
[6] = Growth inhibition of human UO31 cells at 10 uM after 48 hrs; type: functional; settings: UO-31, 48 h, read-out: GI; summary of the method: as §2
SNB-75 = experiment: Growth inhibition of human SNB75 cells at 10 uM after 48 hrs; type: functional; settings: SNB-75, 48 h, read-out: GI; summary of the method: as §2
NCI-H322M = experiment: Growth inhibition of human NCI-H322M cells at 10 uM after 48 hrs; type: functional; settings: read-out: GI; summary of the method: as §1
[7] = Growth inhibition of human OVCAR4 cells at 10 uM after 48 hrs; type: functional; settings: OVCAR-4, 48 h, read-out: GI; summary of the method: as §1
A498 = experiment: Growth inhibition of human A498 cells at 10 uM after 48 hrs; type: functional; settings: A498, 48 h, read-out: GI; summary of the method: as §1
[8] = Growth inhibition of human OVCAR5 cells at 10 uM after 48 hrs; type: functional; settings: OVCAR-5, 48 h, read-out: GI; summary of the method: as §1
SNB-19 = experiment: Growth inhibition of human SNB19 cells at 10 uM after 48 hrs; type: functional; settings: SNB-19, 48 h, read-out: GI; summary of the method: as §2
[9] = Cytotoxicity against human renal cancer cells at 10 uM after 48 hrs; type: functional; settings: Cancer cell lines
PC-3 = experiment: Growth inhibition of human PC3 cells at 10 uM after 48 hrs; type: functional; settings: PC-3, 48 h, read-out: GI; summary of the method: as §1
SW-620 = experiment: Growth inhibition of human SW620 cells at 10 uM after 48 hrs; type: functional; settings: SW-620, 48 h, read-out: GI; summary of the method: as §2
A549 = experiment: Growth inhibition of human A549 cells at 10 uM after 48 hrs; type: functional; settings: A549, 48 h, read-out: GI; summary of the method: as §1
HL-60(TB) = experiment: Growth inhibition of human HL-60(TB) cells at 10 uM after 48 hrs; type: functional; settings: HL-60, 48 h, read-out: GI
Summary of the method: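 NCI 60-cell-line human tumour panel covering nine subpanels (leukaemia, non-small cell lung, colon, CNS, melanoma, ovarian, renal, prostate, breast), run at the NCI facility. Primary screen tested a single dose of each compound. Read-out was percent growth of treated cells versus untreated cells, reported from the mean graph as percentage growth inhibition.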

[10] = Growth inhibition of human HOP92 cells at 10 uM after 48 hrs; type: functional; settings: HOP-92, 48 h, read-out: GI; summary of the method: as §1
[11] = Growth inhibition of human UACC257 cells at 10 uM after 48 hrs; type: functional; settings: UACC-257, 48 h, read-out: GI; summary of the method: as §2
HCT-15 = experiment: Growth inhibition of human HCT15 cells at 10 uM after 48 hrs; type: functional; settings: HCT-15, 48 h, read-out: GI; summary of the method: as §1
MOLT-4 = experiment: Growth inhibition of human MOLT4 cells at 10 uM after 48 hrs; type: functional; settings: MOLT-4, 48 h, read-out: GI; summary of the method: as §1

## COc1cc(/C=C2\CCCc3c2nc(N)nc3-c2cc(OC)c(OC)c(OC)c2)cc(OC)c1OC
NCI-H23
  inhibition of growth at 10 µM: 88.4%
[1]
  GI50: 2 µM
  LC50 (concentration killing 50% of cells): > 100 µM
  TGI: 69.2 µM
MDA-MB-231
  inhibition of growth at 10 µM: 71.1%
SR
  inhibition of growth at 10 µM: 99%
K562
  inhibition of growth at 10 µM: 93.6%
Dihydrofolate reductase
  IC50: 21 µM
T47D
  inhibition of growth at 10 µM: 72.5%
SK-OV-3
  inhibition of growth at 10 µM: 92.8%
[2]
  inhibition of growth at 10 µM: 96.1%
[3]
  inhibition of growth at 10 µM: 63%
SF-268
  inhibition of growth at 10 µM: 84.9%
MCF7
  inhibition of growth at 10 µM: 57%
TK-10
  inhibition of growth at 10 µM: < 30%
[4]
  inhibition of growth at 10 µM: 44%
SK-MEL-28
  inhibition of growth at 10 µM: 75.1%
[5]
  inhibition of growth at 10 µM: 74.1%
[6]
  inhibition of growth at 10 µM: 65.7%
SNB-75
  inhibition of growth at 10 µM: 54.3%
NCI-H322M
  inhibition of growth at 10 µM: < 30%
[7]
  inhibition of growth at 10 µM: 73.1%
A498
  inhibition of growth at 10 µM: 99.5%
[8]
  inhibition of growth at 10 µM: 93.2%
SNB-19
  inhibition of growth at 10 µM: 38.5%
[9]
  CC50: > 100 µM
  GI50: 1.8 µM
  TGI: 20.8 µM
PC-3
  inhibition of growth at 10 µM: 74.1%

## COc1cc(/C=C2\CCCC3=C(c4cc(OC)c(OC)c(OC)c4)Nc4ccccc4N=C32)cc(OC)c1OC
NCI-H23
  inhibition of growth at 10 µM: 91.5%
SW-620
  inhibition of growth at 10 µM: 94.3%
[1]
  GI50: 2.9 µM
  LC50 (concentration killing 50% of cells): 89.4 µM
  TGI: 48.2 µM
MDA-MB-231
  inhibition of growth at 10 µM: 75.9%
SR
  inhibition of growth at 10 µM: 97.3%
K562
  inhibition of growth at 10 µM: 94.7%
Dihydrofolate reductase
  IC50: 0.09 µM
T47D
  inhibition of growth at 10 µM: 76.2%
SK-OV-3
  inhibition of growth at 10 µM: 54.6%
A549
  inhibition of growth at 10 µM: 94.1%
HL-60(TB)
  inhibition of growth at 10 µM: 98.5%
[2]
  inhibition of growth at 10 µM: 94.1%
[3]
  inhibition of growth at 10 µM: 46.8%
[10]
  inhibition of growth at 10 µM: < 30%
SF-268
  inhibition of growth at 10 µM: 74%
MCF7
  inhibition of growth at 10 µM: 63.1%
TK-10
  inhibition of growth at 10 µM: < 30%
[4]
  inhibition of growth at 10 µM: 40.2%
SK-MEL-28
  inhibition of growth at 10 µM: 70.6%
[5]
  inhibition of growth at 10 µM: 64.9%
[6]
  inhibition of growth at 10 µM: 94.4%
SNB-75
  inhibition of growth at 10 µM: 45.5%
NCI-H322M
  inhibition of growth at 10 µM: < 30%
[7]
  inhibition of growth at 10 µM: 66.5%
[8]
  inhibition of growth at 10 µM: 83.5%
[11]
  inhibition of growth at 10 µM: 83.8%
SNB-19
  inhibition of growth at 10 µM: 35.6%
[9]
  CC50: 68.4 µM
  GI50: 2.3 µM
  TGI: 20 µM
HCT-15
  inhibition of growth at 10 µM: 93.9%
PC-3
  inhibition of growth at 10 µM: 61.8%
MOLT-4
  inhibition of growth at 10 µM: 99.4%
